# Measured values as given in ChEMBL document CHEMBL4689842, “EUbOPEN Chemogenomics Library wave 1” (2021).
# System: U2OS
# Test: Multiplex assay against U2OS
# Type: toxicity, cell-based
# Details: human
# Procedure, shortened: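 Per cents of healthy-nucleus cells form the tubulin, mitochondrial-mass and membrane-permeability phenotype values. Live cells were stained at seeding with Hoechst33342, BioTracker Green Microtubule Cytoskeleton Dye, MitoTracker Red and Annexin V Alexa Fluor 680. After compound addition they were imaged on a CQ1 microscope at 37°C and 5% CO2, and CellPathfinder machine-learning gating split them into Hoechst high-intensity objects or normal cells, normal cells into healthy, pyknosed or fragmented nuclei, and pyknosed cells into mitotic or apoptotic.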
# [1] = 12 h, 1 µM, compound concentration 1 uM, replicate 1
# [2] = 12 h, 1 µM, compound concentration 1 uM, replicate 2
# [3] = 12 h, 10 µM, compound concentration 10 uM, replicate 1
# [4] = 12 h, 10 µM, compound concentration 10 uM, replicate 2
# [5] = 24 h, 1 µM, compound concentration 1 uM, replicate 1
# [6] = 24 h, 1 µM, compound concentration 1 uM, replicate 2
# [7] = 24 h, 10 µM, compound concentration 10 uM, replicate 1
# [8] = 24 h, 10 µM, compound concentration 10 uM, replicate 2
# [9] = 48 h, 1 µM, compound concentration 1 uM, replicate 1
# [10] = 48 h, 1 µM, compound concentration 1 uM, replicate 2
# [11] = 48 h, 10 µM, compound concentration 10 uM, replicate 1
# [12] = 48 h, 10 µM, compound concentration 10 uM, replicate 2
smiles,measurement,setting,value
Cc1ccc(S(=O)(=O)NC2c3ccccc3Oc3ccccc32)cc1,Population Apoptotic (%),[1],47%
same,Population Fragmented Nuclei (%),[1],11%
same,Population Healthy Nuclei (%),[1],77%
same,Population Hoechst High Intensity Objects (%),[1],5%
same,Population Membrane Permeable-Phenotype (%),[1],6%
same,Population Mitochondria Different-Phenotype (%),[1],5%
same,Population Mitotic Cells (%),[1],52%
same,Population Normal (%),[1],94%
same,Population Pyknosed Nuclei (%),[1],10%
same,Population Tubulin-Different-Phenotype (%),[1],5%
same,Total Cell Count,[1],216
same,Population Apoptotic (%),[2],0%
same,Population Fragmented Nuclei (%),[2],10%
same,Population Healthy Nuclei (%),[2],76%
same,Population Hoechst High Intensity Objects (%),[2],4%
same,Population Membrane Permeable-Phenotype (%),[2],0%
same,Population Mitochondria Different-Phenotype (%),[2],16%
same,Population Mitotic Cells (%),[2],100%
same,Population Normal (%),[2],95%
same,Population Pyknosed Nuclei (%),[2],12%
same,Population Tubulin-Different-Phenotype (%),[2],2%
same,Total Cell Count,[2],49
same,Population Apoptotic (%),[3],71%
same,Population Fragmented Nuclei (%),[3],84%
same,Population Healthy Nuclei (%),[3],12%
same,Population Hoechst High Intensity Objects (%),[3],7%
same,Population Membrane Permeable-Phenotype (%),[3],71%
same,Population Mitochondria Different-Phenotype (%),[3],28%
same,Population Mitotic Cells (%),[3],28%
same,Population Normal (%),[3],92%
same,Population Pyknosed Nuclei (%),[3],2%
same,Population Tubulin-Different-Phenotype (%),[3],68%
same,Total Cell Count,[3],507
same,Population Apoptotic (%),[4],95%
same,Population Fragmented Nuclei (%),[4],42%
same,Population Healthy Nuclei (%),[4],34%
same,Population Hoechst High Intensity Objects (%),[4],6%
same,Population Membrane Permeable-Phenotype (%),[4],44%
same,Population Mitochondria Different-Phenotype (%),[4],0%
same,Population Mitotic Cells (%),[4],4%
same,Population Normal (%),[4],93%
same,Population Pyknosed Nuclei (%),[4],23%
same,Population Tubulin-Different-Phenotype (%),[4],50%
same,Total Cell Count,[4],106
same,Population Apoptotic (%),[5],59%
same,Population Fragmented Nuclei (%),[5],57%
same,Population Healthy Nuclei (%),[5],25%
same,Population Hoechst High Intensity Objects (%),[5],0%
same,Population Membrane Permeable-Phenotype (%),[5],11%
same,Population Mitochondria Different-Phenotype (%),[5],17%
same,Population Mitotic Cells (%),[5],40%
same,Population Normal (%),[5],100%
same,Population Pyknosed Nuclei (%),[5],16%
same,Population Tubulin-Different-Phenotype (%),[5],5%
same,Total Cell Count,[5],132
same,Population Apoptotic (%),[6],25%
same,Population Fragmented Nuclei (%),[6],5%
same,Population Healthy Nuclei (%),[6],88%
same,Population Hoechst High Intensity Objects (%),[6],7%
same,Population Membrane Permeable-Phenotype (%),[6],7%
same,Population Mitochondria Different-Phenotype (%),[6],15%
same,Population Mitotic Cells (%),[6],75%
same,Population Normal (%),[6],92%
same,Population Pyknosed Nuclei (%),[6],6%
same,Population Tubulin-Different-Phenotype (%),[6],13%
same,Total Cell Count,[6],65
same,Population Apoptotic (%),[7],71%
same,Population Fragmented Nuclei (%),[7],69%
same,Population Healthy Nuclei (%),[7],27%
same,Population Hoechst High Intensity Objects (%),[7],6%
same,Population Membrane Permeable-Phenotype (%),[7],34%
same,Population Mitochondria Different-Phenotype (%),[7],18%
same,Population Mitotic Cells (%),[7],28%
same,Population Normal (%),[7],93%
same,Population Pyknosed Nuclei (%),[7],2%
same,Population Tubulin-Different-Phenotype (%),[7],19%
same,Total Cell Count,[7],321
same,Population Apoptotic (%),[8],100%
same,Population Fragmented Nuclei (%),[8],10%
same,Population Healthy Nuclei (%),[8],68%
same,Population Hoechst High Intensity Objects (%),[8],4%
same,Population Membrane Permeable-Phenotype (%),[8],20%
same,Population Mitochondria Different-Phenotype (%),[8],14%
same,Population Mitotic Cells (%),[8],0%
same,Population Normal (%),[8],95%
same,Population Pyknosed Nuclei (%),[8],21%
same,Population Tubulin-Different-Phenotype (%),[8],43%
same,Total Cell Count,[8],84
same,Population Apoptotic (%),[9],50%
same,Population Fragmented Nuclei (%),[9],8%
same,Population Healthy Nuclei (%),[9],85%
same,Population Membrane Permeable-Phenotype (%),[9],0%
same,Population Mitochondria Different-Phenotype (%),[9],7%
same,Population Mitotic Cells (%),[9],50%
same,Population Pyknosed Nuclei (%),[9],6%
same,Population Tubulin-Different-Phenotype (%),[9],3%
same,Total Cell Count,[9],429
same,Population Apoptotic (%),[10],25%
same,Population Fragmented Nuclei (%),[10],5%
same,Population Healthy Nuclei (%),[10],90%
same,Population Hoechst High Intensity Objects (%),[10],2%
same,Population Membrane Permeable-Phenotype (%),[10],10%
same,Population Mitochondria Different-Phenotype (%),[10],18%
same,Population Mitotic Cells (%),[10],75%
same,Population Normal (%),[10],97%
same,Population Pyknosed Nuclei (%),[10],4%
same,Population Tubulin-Different-Phenotype (%),[10],10%
same,Total Cell Count,[10],93
same,Population Apoptotic (%),[11],44%
same,Population Fragmented Nuclei (%),[11],11%
same,Population Healthy Nuclei (%),[11],82%
same,Population Hoechst High Intensity Objects (%),[11],3%
same,Population Membrane Permeable-Phenotype (%),[11],3%
same,Population Mitochondria Different-Phenotype (%),[11],12%
same,Population Mitotic Cells (%),[11],55%
same,Population Normal (%),[11],96%
same,Population Pyknosed Nuclei (%),[11],6%
same,Population Tubulin-Different-Phenotype (%),[11],12%
same,Total Cell Count,[11],155
same,Population Apoptotic (%),[12],75%
same,Population Fragmented Nuclei (%),[12],7%
same,Population Healthy Nuclei (%),[12],84%
same,Population Hoechst High Intensity Objects (%),[12],4%
same,Population Membrane Permeable-Phenotype (%),[12],17%
same,Population Mitochondria Different-Phenotype (%),[12],14%
same,Population Mitotic Cells (%),[12],25%
same,Population Normal (%),[12],95%
same,Population Pyknosed Nuclei (%),[12],7%
same,Population Tubulin-Different-Phenotype (%),[12],37%
same,Total Cell Count,[12],109
